“Also recorded” adds a separate entry of the source. Like-named read-outs stand apart in the source and are kept apart here. One block for each compound: values may come before it.
Legend:
[1] = cited from earlier work
[2] = cited from earlier work; remark: listed apart in the source
[3] = format: in vivo, human
How it was run: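 Healthy adults aged 18–65 years (≥50 kg, BMI 18.5–31.0 kg/m2) were randomised 1:1 to a two-period crossover. Each received a single oral 30 mg tablet after ≥10 h fasting or within 30 min of a high-fat meal (~53% fat, ~870 calories), with a 14-day washout. Plasma was sampled predose to 168 h and assayed by protein precipitation plus LC-MS/MS (LLOQ 25 ng/mL, ULOQ 25,000 ng/mL). Parameters were noncompartmental. GLS mean ratios (90% CI) came from a mixed-effects model with treatment and period as fixed effects and participant as random.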

[4] = Safety assessments in the phase 1 food-effect study; format: in vivo, human
HIV‐1 = conditions: cited from earlier work
[5] = cited from earlier work; remark: listed apart in the source
serum albumin = conditions: cited from earlier work
[6] = tested on: uridine diphosphate glucuronosyltransferase (UGT)1A1, UGT1A9; conditions: forms glucuronic acid conjugates; minor contribution by UGT1A9; cited from earlier work
OATP = conditions: cited from earlier work
[7] = coadministered rifampin; cited from earlier work
[8] = single-dose oral 30 mg, fasted conditions, cited from earlier work
[9] = 30 mg with a moderate-fat meal; ref Supplemental Data; cited from earlier work
[10] = 10‐ and 30‐mg doses, early prototype formulations; ref Supplemental Data; cited from earlier work
[11] = cited from earlier work; remark: listed apart in the source
[12] = 30-mg single oral dose, high-fat meal, n = 21
[13] = Fasted State vs High‐Fat Meal, 30-mg single dose, n = 21
[14] = high-fat meal compared with fasting state, 30 mg oral

Structure (SMILES): C[C@@H]1CCO[C@H]2Cn3cc(C(=O)NCc4ccc(F)cc4F)c(=O)c(O)c3C(=O)N12 [Dolutegravir]
increase in plasma AUC0‐∞ ([1]; single-dose dolutegravir 50 mg with high-fat meal): 66%
increase in plasma AUC0‐∞ ([1]; single-dose dolutegravir 50 mg with low-fat meal): 33%
increase in plasma AUC0‐∞ ([1]; single-dose dolutegravir 50 mg with moderate-fat meal): 41%

Structure (SMILES): Cc1nnc(C(=O)NC(C)(C)c2nc(C(=O)NCc3ccc(F)cc3)c(O)c(=O)n2C)o1 [Raltegravir]
increase in AUC from time 0 to 12 hours ([2]; raltegravir 400 mg twice daily with a high-fat meal): 2 fold
increase in AUC from time 0 to last observation ([2]; raltegravir 1200 mg (2 × 600 mg) once daily, following a high-fat meal): 1.9%
decrease in AUC from time 0 to last observation ([2]; raltegravir 1200 mg (2 × 600 mg) once daily, following a low-fat meal): 42%

effect of high-fat meal on tmax and t1/2 ([3]; 30 mg oral, high-fat meal vs fasting): Neither tmax nor t1/2 was affected
CL/F, Mean (SD) ([3]; 30-mg single oral dose, fasted state, n = 21): 0.218 (0.0611) L/h
CL/F, Mean (SD) [3, 12]: 0.191 (0.0553) L/h
t1/2, Mean (SD) [3, 12]: 41.1 (6.57) h
peak concentration of the one participant excluded from PK analysis ([3]; 2 hours after dosing, fasting conditions, 30 mg oral): 0.0987 µg/mL
AUC0‐∞, GLS Mean Ratio (90% CI) [3, 13]: 1.14 (1.02‐1.28)
C24, GLS Mean Ratio (90% CI) [3, 13]: 1.17 (1.04‐1.30)
CL/F, GLS Mean Ratio (90% CI) [3, 13]: 0.875 (0.785‐0.977)
Cmax, GLS Mean Ratio (90% CI) [3, 13]: 1.14 (1.03‐1.27)
t1/2, GLS Mean Ratio (90% CI) [3, 13]: 0.997 (0.964‐1.03)
quantifiable predose concentrations ([3]; crossover periods, 14-day washout): < 5 % of their respective Cmax values
decrease in CL/F ([3]; high-fat meal compared with after fasting, 30 mg oral): 13%
increase in maximal drug concentration [3, 14]: 14%
increase in plasma area under the concentration‐time curve [3, 14]: 14%
half-life ([3]; human, plasma, po, 30 mg): 41.1 h
Structure (SMILES): C[C@H]1CO[C@@H]2Cn3cc(C(=O)NCc4ccc(F)cc4F)c(=O)c(O)c3C(=O)N12 [cabotegravir, Cabotegravir]
treatment‐emergent laboratory abnormalities ([4]; grade 2 hypoglycemia, grade 3 increased direct bilirubin): 2 participants
electrocardiographic or vital sign abnormalities reported as AEs ([4]; single 30-mg oral doses): No clinically significant electrocardiographic or vital sign abnormalities
adverse events (grade 3/4, drug-related, serious, leading to discontinuation) ([4]; single 30-mg oral doses, fasted and fed, healthy adults): No grade 3/4 adverse events (AEs), drug‐related AEs, or AEs leading to discontinuation were reported; also recorded: no AEs or serious AEs that led to discontinuation of the study drug
in vitro protein‐adjusted 90% inhibitory concentration (HIV‐1): 166 ng/mL
Biopharmaceutics Drug Disposition Classification System class [5]: class 2
passive permeability [5]: high
binding to serum albumin (serum albumin): highly bound
metabolizing enzymes [6]: primarily metabolized by uridine diphosphate glucuronosyltransferase (UGT)1A1
substrate for intestinal uptake transporters such as OATP (OATP): not a substrate
effect of rifampin on cabotegravir exposures [7]: significantly reduced
AUC(0-inf) ([8]; read-out: AUC0‐∞): 146 µg·h/mL
median time to peak plasma concentration (tmax) [8]: 2 h
plasma apparent terminal‐phase half‐life (t1/2) [8]: approximately 38.5 hours
half‐life, geometric mean (95% confidence interval) [9]: 38.6 h
effect of a moderate-fat meal (30% fat, ∼670 calories) on PK [10]: did not significantly affect
dose proportionality of trough concentration [11]: increase in proportional to dose
dose proportionality of AUC and Cmax ([11]; dose increased from 30 to 60 mg, ref Supplemental Data): less‐than‐dose‐proportional
